# Data published in ChEMBL document CHEMBL1128262, “New steroidal antiinflammatory antedrugs: steroidal [16 alpha,17 alpha-d]-3'-carbethoxyisoxazolines” (1995).
# Key:
# [1] = test system: Rattus norvegicus; assay: The %inhibition of compound for croton oil -induced ear edema was measured in rats at 0.1 mg/ear; assay type: functional
# Method in brief: (§1)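 Male Sprague-Dawley rats; initial ear thickness measured with spring-loaded micrometer. Single topical dose of steroid in 25 µL acetone/DMSO applied to ear surfaces, then 5% croton oil 30 min later. Ear thickness remeasured 5 h later at peak inflammation. % inhibition computed against vehicle-treated controls; five animals per group.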
# [2] = test system: Rattus norvegicus; assay: The %inhibition of compound for croton oil -induced ear edema was measured in rats at 0.03 mg/ear; assay type: functional; method in brief: as §1
# [3] = test system: Rattus norvegicus; assay: The %inhibition of compound for croton oil -induced ear edema was measured in rats at 0.01 mg/ear; assay type: functional; method in brief: as §1
# [4] = test system: Rattus norvegicus; assay: The antiinflammatory activity was evaluated as %inhibition of croton oil induced ear edema in the left ear of rat at the dose of 101(nmol/ear); assay type: functional
# Method in brief: (§2)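 Male Sprague-Dawley rats. Right ears dosed topically (acetone/DMSO vehicle, 25 µL) once daily for 5 days, with 5% croton oil applied 30 min after each dose. Left ears received vehicle plus croton oil to reflect systemic effect. Micrometer ear thickness read 5 h after croton oil. % inhibition computed against controls; ANOVA with Bonferroni test.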
# [5] = test system: Rattus norvegicus; assay: The body weight change of rats after administration of the compound; assay type: functional
# Method in brief: (§3)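 Male Sprague-Dawley rats given 5-day once-daily topical steroid to right ears in acetone/DMSO, with croton oil to both ears. Afterward, body weight change, thymus weight change and plasma corticosterone (ng/mL) were recorded against controls. Five or six samples per group, mean ± SEM; ANOVA with Bonferroni post hoc test.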
# [6] = test system: Rattus norvegicus; assay: The thymus weight change of rats after administration of the compound; assay type: functional; method in brief: as §3
# [7] = test system: Rattus norvegicus; assay: The plasma corticosterone (ng/ml) concentration was measured in rats after compound administration; assay type: functional, organism-based; method in brief: as §3
# [8] = test system: Rattus norvegicus; assay: The antiinflammatory activity was evaluated as %inhibition of croton oil induced ear edema in the right ear of rat at the dose of 101(nmol/ear); assay type: functional; method in brief: as §2
# [9] = test system: Rattus norvegicus; assay: The antiinflammatory activity was evaluated as %inhibition of croton oil induced ear edema in the right ear of rat At the dose of 135(nmol/ear); assay type: functional; method in brief: as §2
# [10] = test system: Rattus norvegicus; assay: The antiinflammatory activity was evaluated as %inhibition of croton oil induced ear edema in the left ear of rat At the dose of 135(nmol/ear); assay type: functional; method in brief: as §2
# [11] = test system: Rattus norvegicus; assay: The antiinflammatory activity was evaluated as %inhibition of croton oil induced ear edema in the right ear of rat; assay type: functional; method in brief: as §2
# [12] = test system: Rattus norvegicus; assay: The antiinflammatory activity was evaluated as %inhibition of croton oil induced ear edema in the left ear of rat; assay type: functional; method in brief: as §2
SMILES,Inhibition [1] [%],Inhibition [2] [%],Inhibition [3] [%],Inhibition [4] [%],Body weight change [5] [g],Thymus weight [6] [mg],Plasma corticosterone [7] [ng/mL],Inhibition [8] [%],Inhibition [9] [%],Inhibition [10] [%],Inhibition [11] [%],Inhibition [12] [%]
CCOC(=O)C1=NO[C@]2(C(=O)CO)[C@H]1CC1C3CCC4=CC(=O)C=C[C@]4(C)[C@H]3[C@@H](O)C[C@@]12C (stereo partly specified),44,44,31.3,–,–,–,–,–,–,–,–,–
CCOC(=O)C1=NO[C@]2(C(=O)COC(C)=O)[C@H]1CC1C3CCC4=CC(=O)C=C[C@]4(C)[C@H]3[C@@H](O)C[C@@]12C (stereo partly specified),35.7,21.4,14.9,–,–,–,–,–,–,–,–,–
CCOC(=O)C1=NO[C@]2(C(=O)COC(C)=O)[C@H]1CC1C3CCC4=CC(=O)C=C[C@]4(C)[C@@]3(F)[C@@H](O)C[C@@]12C (stereo partly specified),–,–,–,8.9,38,625,134,51.2,–,–,–,–
CCOC(=O)C1=NO[C@]2(C(=O)CO)[C@H]1CC1C3CCC4=CC(=O)C=C[C@]4(C)[C@@]3(F)[C@@H](O)C[C@@]12C (stereo partly specified),–,–,–,–,36,562,48.6,–,56.9,24.4,–,–
C[C@]12C=CC(=O)C=C1CC[C@@H]1[C@@H]2[C@@H](O)C[C@@]2(C)[C@H]1CC[C@]2(O)C(=O)CO [PREDNISOLONE],–,–,–,–,22.8,369,31.8,–,–,–,66.7,49.6
